# Results: ChEMBL document CHEMBL1649333, “In vivo efficacy of simulated human dosing regimens of prolonged-infusion doripenem against carbapenemase- producing Klebsiella pneumoniae” (2010)
# The source made the active and inactive calls. No cut-off for these calls is given here.
# Assays:
# Klebsiella pneumoniae [1] = experiment: Antimicrobial activity against Klebsiella pneumoniae; type: functional
# Klebsiella pneumoniae [2] = experiment: Antimicrobial activity against Klebsiella pneumoniae isolate KPC 361 by Etest; type: functional
# Method in brief: (§1)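 Etest on each clinical isolate, run in triplicate and read per the manufacturer's instructions; the modal MIC is reported. Quality control strain P. aeruginosa ATCC 27853. Isolates stored at −80°C in double-strength skim milk and subcultured twice on Trypticase soy agar with 5% sheep blood at 35°C before testing.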
# [3] = fT>MIC in Klebsiella pneumoniae isolate KPC 356 infected in human at 2 g administered as 4 hrs infusion every 8 hrs; type: functional
# Klebsiella pneumoniae [4] = experiment: Antimicrobial activity against Klebsiella pneumoniae isolate KPC 354 in immunocompetent mouse thigh infection model assessed as reduction in bacterial load in mouse thigh at 1 g after 24 hrs; type: functional, Thigh muscle
# Method in brief: (§2)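 Immunocompetent ICR mouse thigh model. Uranyl nitrate 5 mg/kg i.p. on day −3, no cyclophosphamide. Thighs inoculated i.m. with ~10⁸ CFU. From 2 h, s.c. doripenem regimens simulating human 1 or 2 g q8h 4-h infusions, given as three 8-h intervals; saline controls. Thighs homogenized in saline and plated at 24 h; change in log₁₀ CFU relative to 0-h untreated mice.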
# Klebsiella pneumoniae [5] = experiment: Bacteriostatic activity against Klebsiella pneumoniae isolate KPC 359 in immunocompromized mouse thigh infection model at 2 g after 24 hrs; type: functional, organism-based; details: Thigh muscle
# Method in brief: (§3)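 Neutropenic murine thigh model. Cyclophosphamide 150 and 100 mg/kg i.p. at 4 and 1 days pre-inoculation. Uranyl nitrate 5 mg/kg i.p. at day −3 for renal impairment. Each thigh injected i.m. with ~10⁶ CFU/ml, 0.1 ml. At 2 h, s.c. doripenem regimens simulating human fT>MIC for 1 or 2 g q8h 4-h infusion; saline controls. Thighs plated at 24 h; Δlog₁₀ CFU vs 0-h controls; stasis <1 log change.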
# [6] = fT>MIC in Klebsiella pneumoniae isolate KPC 360 infected in human at 1 g administered as 4 hrs infusion every 8 hrs; type: functional
# Klebsiella pneumoniae [7] = experiment: Antimicrobial activity against Klebsiella pneumoniae isolate KPC 356 by Etest; type: functional; method in brief: as §1
# Klebsiella pneumoniae [8] = experiment: Antimicrobial activity against Klebsiella pneumoniae isolate KPC 356 by broth microdilution method; type: functional
# Method in brief: (§4)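 MIC by CLSI broth microdilution, triplicate determinations, modal value reported. QC strain P. aeruginosa 27853. Isolates kept frozen at −80°C in skim milk and subcultured twice on blood agar (TSA + 5% sheep blood) at 35°C before use.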
# [9] = fT>MIC in Klebsiella pneumoniae isolate KPC 359 infected in human at 1 g administered as 4 hrs infusion every 8 hrs; type: functional
# Klebsiella pneumoniae [10] = experiment: Antimicrobial activity against Klebsiella pneumoniae isolate KPC 361 by broth microdilution method; type: functional; method in brief: as §4
# Klebsiella pneumoniae [11] = experiment: Antimicrobial activity against Klebsiella pneumoniae isolate KPC 353 by Etest; type: functional; method in brief: as §1
# Klebsiella pneumoniae [12] = experiment: Antimicrobial activity against Klebsiella pneumoniae isolate KPC 360 by Etest; type: functional
# Method in brief: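 Clinical KPC-producing isolate stored at −80°C in double-strength skim milk and subcultured twice on blood agar (5% sheep blood) at 35°C before testing. Etest strip MIC read per manufacturer's interpretation, run in triplicate, modal value reported; quality control strain PSA 27853 included.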
# Klebsiella pneumoniae [13] = experiment: Antimicrobial activity against Klebsiella pneumoniae isolate KPC 360 by broth microdilution method; type: functional
# Method in brief: (§5)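 Clinical KPC-producing isolate, stored at −80°C in double-strength skim milk, subcultured twice on Trypticase soy agar with 5% sheep blood at 35°C. MIC by broth microdilution per CLSI methods, run in triplicate, modal MIC reported; quality control strain PSA 27853 included.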
# Klebsiella pneumoniae [14] = experiment: Antimicrobial activity against Klebsiella pneumoniae isolate KPC 354 in immunocompromized mouse thigh infection model assessed as decrease in bacterial density in mouse thigh at 1 g after 24 hrs; type: functional, Thigh muscle; method in brief: as §3
# [15] = fT>MIC in Klebsiella pneumoniae isolate KPC 357 infected in human at 2 g administered as 4 hrs infusion every 8 hrs; type: functional
# Klebsiella pneumoniae [16] = experiment: Antimicrobial activity against Klebsiella pneumoniae isolate KPC 357 in immunocompromized mouse thigh infection model assessed as decrease in bacterial density in mouse thigh at 1 g after 24 hrs; type: functional, Thigh muscle; method in brief: as §3
# [17] = fT>MIC in Klebsiella pneumoniae isolate KPC 361 infected in human at 2 g administered as 4 hrs infusion every 8 hrs; type: functional
# [18] = fT>MIC in Klebsiella pneumoniae isolate KPC 353 infected in human at 2 g administered as 4 hrs infusion every 8 hrs; type: functional
# Klebsiella pneumoniae [19] = experiment: Antimicrobial activity against Klebsiella pneumoniae isolate KPC 359 by Etest; type: functional; method in brief: as §1
# Klebsiella pneumoniae [20] = experiment: Antimicrobial activity against Klebsiella pneumoniae isolate KPC 356 in immunocompromized mouse thigh infection model assessed as decrease in bacterial density in mouse thigh at 1 g after 24 hrs; type: functional, Thigh muscle; method in brief: as §3
# Klebsiella pneumoniae [21] = experiment: Antimicrobial activity against Klebsiella pneumoniae isolate KPC 357 by Etest; type: functional; method in brief: as §1
# Klebsiella pneumoniae [22] = experiment: Antimicrobial activity against Klebsiella pneumoniae isolate KPC 353 in immunocompromized mouse thigh infection model assessed as decrease in bacterial density in mouse thigh at 1 g after 24 hrs; type: functional, Thigh muscle; method in brief: as §3
# [23] = fT>MIC in Klebsiella pneumoniae isolate KPC 354 infected in human at 1 g administered as 4 hrs infusion every 8 hrs; type: functional
# Klebsiella pneumoniae [24] = experiment: Antimicrobial activity against Klebsiella pneumoniae isolate KPC 353 by broth microdilution method; type: functional; method in brief: as §4
# Klebsiella pneumoniae [25] = experiment: Antimicrobial activity against Klebsiella pneumoniae isolate KPC 359 in immunocompetent mouse thigh infection model assessed as reduction in bacterial load in mouse thigh at 2 g after 24 hrs; type: functional, Thigh muscle; method in brief: as §2
# Klebsiella pneumoniae [26] = experiment: Antimicrobial activity against Klebsiella pneumoniae isolate KPC 361 in immunocompromized mouse thigh infection model assessed as reduction in bacterial load in mouse thigh at 2 g after 24 hrs; type: functional, organism-based; details: Thigh muscle; method in brief: as §3
# Klebsiella pneumoniae [27] = experiment: Antimicrobial activity against Klebsiella pneumoniae isolate KPC 361 in immunocompromized mouse thigh infection model assessed as reduction in bacterial load in mouse thigh at 1 g after 24 hrs; type: functional, organism-based; details: Thigh muscle; method in brief: as §3
# Klebsiella pneumoniae [28] = experiment: Antimicrobial activity against Klebsiella pneumoniae isolate KPC 359 by broth microdilution method; type: functional; method in brief: as §5
# [29] = fT>MIC in Klebsiella pneumoniae isolate KPC 360 infected in human at 2 g administered as 4 hrs infusion every 8 hrs; type: functional
# [30] = fT>MIC in Klebsiella pneumoniae isolate KPC 357 infected in human at 1 g administered as 4 hrs infusion every 8 hrs; type: functional
# Klebsiella pneumoniae [31] = experiment: Antimicrobial activity against Klebsiella pneumoniae isolate KPC 354 in immunocompetent mouse thigh infection model assessed as reduction in bacterial load in mouse thigh at 2 g after 24 hrs; type: functional, Thigh muscle; method in brief: as §2
# Klebsiella pneumoniae [32] = experiment: Antimicrobial activity against Klebsiella pneumoniae isolate KPC 356 in immunocompetent mouse thigh infection model assessed as reduction in bacterial load in mouse thigh at 1 g after 24 hrs; type: functional, Thigh muscle; method in brief: as §2
# [33] = fT>MIC in Klebsiella pneumoniae isolate KPC 359 infected in human at 2 g administered as 4 hrs infusion every 8 hrs; type: functional
# [34] = fT>MIC in Klebsiella pneumoniae isolate KPC 361 infected in human at 1 g administered as 4 hrs infusion every 8 hrs; type: functional
# Klebsiella pneumoniae [35] = experiment: Antimicrobial activity against Klebsiella pneumoniae isolate KPC 354 by broth microdilution method; type: functional; method in brief: as §4
# [36] = fT>MIC in Klebsiella pneumoniae isolate KPC 354 infected in human at 2 g administered as 4 hrs infusion every 8 hrs; type: functional
# Klebsiella pneumoniae [37] = experiment: Antimicrobial activity against Klebsiella pneumoniae isolate KPC 354 by Etest; type: functional; method in brief: as §1
# Klebsiella pneumoniae [38] = experiment: Antimicrobial activity against Klebsiella pneumoniae isolate KPC 356 in immunocompetent mouse thigh infection model assessed as reduction in bacterial load in mouse thigh at 2 g after 24 hrs; type: functional, Thigh muscle; method in brief: as §2
# [39] = fT>MIC in Klebsiella pneumoniae isolate KPC 353 infected in human at 1 g administered as 4 hrs infusion every 8 hrs; type: functional
# [40] = fT>MIC in Klebsiella pneumoniae isolate KPC 356 infected in human at 1 g administered as 4 hrs infusion every 8 hrs; type: functional
# Klebsiella pneumoniae [41] = experiment: Antimicrobial activity against Klebsiella pneumoniae isolate KPC 357 by broth microdilution method; type: functional; method in brief: as §4
smiles,measurement,setting,value
C[C@@H](O)[C@H]1C(=O)N2C(C(=O)O)=C(S[C@@H]3CN[C@H](C(=O)N(C)C)C3)[C@H](C)[C@H]12 [MEROPENEM],MIC,Klebsiella pneumoniae [1],2 µg/mL
C[C@@H](O)[C@H]1C(=O)N2C(C(=O)O)=C(S[C@@H]3CN[C@H](CNS(N)(=O)=O)C3)[C@H](C)[C@H]12 [DORIPENEM],MIC,Klebsiella pneumoniae [2],> 32 µg/mL
same,fT>MIC,[3],70%
same,log10cfu,Klebsiella pneumoniae [4],1
same,Activity,Klebsiella pneumoniae [5],Active
same,fT>MIC,[6],0%
same,MIC,Klebsiella pneumoniae [7],12 µg/mL
same,MIC,Klebsiella pneumoniae [8],8 µg/mL
same,fT>MIC,[9],0%
same,MIC,Klebsiella pneumoniae [10],32 µg/mL
same,MIC,Klebsiella pneumoniae [11],3 µg/mL
same,MIC,Klebsiella pneumoniae [12],16 µg/mL
same,MIC,Klebsiella pneumoniae [13],16 µg/mL
same,log10cfu,Klebsiella pneumoniae [14],0.02
same,fT>MIC,[15],70%
same,log10cfu,Klebsiella pneumoniae [16],0.02
same,fT>MIC,[17],0%
same,fT>MIC,[18],82.5%
same,MIC,Klebsiella pneumoniae [19],> 32 µg/mL
same,log10cfu,Klebsiella pneumoniae [20],0.02
same,MIC,Klebsiella pneumoniae [21],6 µg/mL
same,log10cfu,Klebsiella pneumoniae [22],0.02
same,fT>MIC,[23],70%
same,MIC,Klebsiella pneumoniae [24],4 µg/mL
same,log10cfu,Klebsiella pneumoniae [25],1
same,Activity,Klebsiella pneumoniae [26],inactive
same,Activity,Klebsiella pneumoniae [27],inactive
same,MIC,Klebsiella pneumoniae [28],16 µg/mL
same,fT>MIC,[29],52.5%
same,fT>MIC,[30],52.5%
same,log10cfu,Klebsiella pneumoniae [31],1
same,log10cfu,Klebsiella pneumoniae [32],1
same,fT>MIC,[33],52.5%
same,fT>MIC,[34],0%
same,MIC,Klebsiella pneumoniae [35],4 µg/mL
same,fT>MIC,[36],82.5%
same,MIC,Klebsiella pneumoniae [37],4 µg/mL
same,log10cfu,Klebsiella pneumoniae [38],1
same,fT>MIC,[39],70%
same,fT>MIC,[40],52.5%
same,MIC,Klebsiella pneumoniae [41],8 µg/mL
